Data from ChEMBL document CHEMBL4270638, “Sulfonyl-containing phenyl-pyrrolyl pentane analogues: Novel non-secosteroidal vitamin D receptor modulators with favorable physicochemical properties, pharmacokinetic properties and anti-tumor activity” (Eur J Med Chem, 2018).
Converted amounts (≈) assume the structure as drawn.

Assays:
[1] = system: BXPC-3; experiment: Antiproliferative activity against human BxPC3 cells after 24 hrs by MTT assay; format: functional, cell-based; details: BXPC-3, 24 h
[2] = system: MCF7; experiment: Induction of apoptosis in human MCF7 cells expressing VDR siRNA assessed as late apoptotic cells at 1 uM after 24 hrs by Annexin-V-FITC/propidium iodide staining based flow cytometry (reference value: 1.01%); format: functional
[3] = system: MCF7; experiment: Induction of apoptosis in human MCF7 cells expressing VDR siRNA assessed as necrotic cells at 1 uM after 24 hrs by Annexin-V-FITC/propidium iodide staining based flow cytometry (reference value: 0.15%); format: functional
[4] = system: MCF7; experiment: Cell cycle arrest in human MCF7 cells expressing VDR siRNA assessed as accumulation at S phase at 1 uM after 24 hrs by propidium iodide staining based flow cytometry (reference value: 32%); format: functional
[5] = system: PC-3; experiment: Antiproliferative activity against human PC3 cells after 24 hrs by MTT assay; format: functional, cell-based; details: PC-3, 24 h
[6] = system: MCF7; experiment: Antiproliferative activity against human MCF7 cells after 24 hrs by MTT assay; format: functional, cell-based; details: MCF7, 24 h
[7] = Solubility of the compound in water at pH 7.4 by HPLC method; format: physicochemical
Method in brief: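 Aqueous solubility measured at pH 7.4, with samples quantified by HPLC.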

[8] = Half life in rat liver microsomes in presence of NADPH by HPLC method; format: ADME, microsome
Method in brief: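 Compounds incubated with rat liver microsomes plus NADPH. Remaining compound quantified by HPLC at 0, 5, 10, 20, 30, 45, 60 and 90 min, and half-life calculated.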

[9] = system: MCF7; experiment: Induction of apoptosis in human MCF7 cells expressing scrambled siRNA assessed as live cells at 1 uM after 24 hrs by Annexin-V-FITC/propidium iodide staining based flow cytometry (reference value: 97.93%); format: functional
[10] = system: MCF7; experiment: Cell cycle arrest in human MCF7 cells expressing scrambled siRNA assessed as accumulation at S phase at 1 uM after 24 hrs by propidium iodide staining based flow cytometry (reference value: 29.79%); format: functional
[11] = system: MCF7; experiment: Cell cycle arrest in human MCF7 cells expressing scrambled siRNA assessed as accumulation at G2/M phase at 1 uM after 24 hrs by propidium iodide staining based flow cytometry (reference value: 19.6%); format: functional
[12] = system: MCF7; experiment: Induction of apoptosis in human MCF7 cells expressing scrambled siRNA assessed as late apoptotic cells at 1 uM after 24 hrs by Annexin-V-FITC/propidium iodide staining based flow cytometry (reference value: 0.98%); format: functional
[13] = system: MCF7; experiment: Cell cycle arrest in human MCF7 cells expressing VDR siRNA assessed as accumulation at G0/G1 phase at 1 uM after 24 hrs by propidium iodide staining based flow cytometry (reference value: 49.17%); format: functional
[14] = system: MCF7; experiment: Induction of apoptosis in human MCF7 cells expressing scrambled siRNA assessed as necrotic cells at 1 uM after 24 hrs by Annexin-V-FITC/propidium iodide staining based flow cytometry (reference value: 0.16%); format: functional
[15] = system: MCF7; experiment: Cell cycle arrest in human MCF7 cells expressing VDR siRNA assessed as accumulation at G2/M phase at 1 uM after 24 hrs by propidium iodide staining based flow cytometry (reference value: 17.57%); format: functional
[16] = system: MCF7; experiment: Induction of apoptosis in human MCF7 cells expressing scrambled siRNA assessed as early apoptotic cells at 1 uM after 24 hrs by Annexin-V-FITC/propidium iodide staining based flow cytometry (reference value: 0.93%); format: functional
[17] = system: MCF7; experiment: Induction of apoptosis in human MCF7 cells expressing VDR siRNA assessed as live cells at 1 uM after 24 hrs by Annexin-V-FITC/propidium iodide staining based flow cytometry (reference value: 98.35%); format: functional
[18] = system: MCF7; experiment: Cell cycle arrest in human MCF7 cells expressing scrambled siRNA assessed as accumulation at G0/G1 phase at 1 uM after 24 hrs by propidium iodide staining based flow cytometry (reference value: 49.28%); format: functional
[19] = system: MCF7; experiment: Induction of apoptosis in human MCF7 cells expressing VDR siRNA assessed as early apoptotic cells at 1 uM after 24 hrs by Annexin-V-FITC/propidium iodide staining based flow cytometry (reference value: 0.49%); format: functional

Question: With `CCN(CC)CCNC(=O)c1cc(C(CC)(CC)c2ccc(OCSC)c(C)c2)cn1CC` as the molecule, how does the IC50 [1] read?
Answer: 4.11 µM

Question: What about the Activity [2] of the same molecule?
Answer: 1.91%

Question: What about the Activity [3] of the same molecule?
Answer: 0.5%

Question: And the Activity [4]?
Answer: 30.37%

Question: What about the IC50 [5] of the same molecule?
Answer: 9.54 µM

Question: And the IC50 [6]?
Answer: 4.64 µM

Question: What about the solubility [7] of the same molecule?
Answer: 198 µg/mL (≈ 418 µM)

Question: What about the half-life [8] of the same molecule?
Answer: 48.1 min

Question: What about the Activity [9] of the same molecule?
Answer: 95.2%

Question: And the Activity [10]?
Answer: 30.52%

Question: What about the Activity [11] of the same molecule?
Answer: 12.37%

Question: What about the Activity [12] of the same molecule?
Answer: 3.24%

Question: What about the Activity [13] of the same molecule?
Answer: 51.44%

Question: What about the Activity [14] of the same molecule?
Answer: 0.39%

Question: What about the Activity [15] of the same molecule?
Answer: 16.92%

Question: And the Activity [16]?
Answer: 1.17%

Question: And the Activity [17]?
Answer: 96.68%

Question: What about the Activity [18] of the same molecule?
Answer: 55.62%

Question: And the Activity [19]?
Answer: 0.91%
